Measurements collected from several papers.
Compare with care: the assays were run in different laboratories.
Sample: plasma

Compound	test system	conditions	Cmax
Cc1ccc(C(=O)N(CCCN)[C@@H](c2oc3cc(Cl)ccc3c(=O)c2Cc2ccccc2)C(C)C)cc1	human	intravenous, 6 mg/m², single dose, patients, infusion	817 ng/mL
CC(C)(O)c1ccccc1-c1ccc2[nH]c(/C=C/c3ccc(C(F)(F)F)cc3)nc2c1	male human	oral, 30 mg, single dose, fasted, healthy volunteers	91.8 ng/mL
Cn1c(=O)oc2ccc(-c3ccc(C[C@@H](C#N)NC(=O)[C@@H]4CNCCCO4)cc3)cc21	male human	oral, 15 mg, single dose, healthy volunteers	202 nM
CC(C)n1cc(C#N)c2cc(-n3cc(C(=O)O)cn3)ccc21	human	oral, 100 mg, single dose, fasted, healthy volunteers	3520 ng/mL
CO[C@@H]1[C@H](OC(=O)N2CC(CCN3CCOCC3)C2)CC[C@]2(CO2)[C@H]1[C@@]1(C)O[C@@H]1CC=C(C)C	human	subcutaneous, 1.2 mg, single dose, healthy volunteers	7.04 ng/mL
CO[C@H]1CC[C@H](N2C(=O)CNc3ncc(-c4ccc(C(C)(C)O)nc4)nc32)CC1	human	oral, 7.5 mg, patients	45.8 ng/mL
CCc1nc2c(C)cc(N3CCN(CC(=O)N4CC(O)C4)CC3)cn2c1N(C)c1nc(-c2ccc(F)cc2)c(C#N)s1	human	oral, 300 mg, single dose, fed, healthy volunteers	3800 ng/mL
CCn1c(=O)c(-c2cc(NC(=O)Nc3ccccc3)c(F)cc2Br)cc2cnc(NC)cc21	human	oral, 100 mg, single dose, patients	500 ng/mL
C[C@@]1(c2cc(NC(=O)c3ccc(C#N)cn3)ccc2F)C=CSC(N)=N1	human	oral, 3 mg, single dose	17.2 ng/mL
COCCOc1cnc2ccn([C@H](C)c3nnc4c(F)cc(-c5cnn(C)c5)cn34)c(=O)c2c1	human	oral, 400 mg, multiple doses, once daily, patients	5140 ng/mL
Cn1cc(-c2ccc(S(=O)(=O)[C@@H]3C[C@@H](C(=O)NC4(C#N)CC4)N(C(=O)C4(C(F)(F)F)CC4)C3)c(C(F)(F)F)c2)cn1	human	oral, 3 mg, single dose, fasted, healthy volunteers	20.8 ng/mL
COc1ccc([C@@H]2CN(C(=O)[C@@H](O)CO)C[C@@]2(C)[C@@H](C)O)cc1OC1CN(c2ccc(C)cn2)C1	human	oral, 0.5 mg, single dose, healthy volunteers	30 ng/mL
COc1cc(C(=O)NC2CCN(C)CC2)c(F)cc1Nc1ncc(C(F)(F)F)c(Oc2cccc3c2C(=O)N(C)C3)n1	human	oral, 50 mg, single dose, patients	312 nM
